According to ChEMBL document CHEMBL1136441, “The design and synthesis of novel orally active inhibitors of AP-1 and NF-kappaB mediated transcriptional activation. SAR of in vitro and in vivo studies” (Bioorg Med Chem Lett, 2003):

Experiments:
[1] = Inhibition of AP-1 and NF-kB mediated transcriptional activation in Jurkat T-cells; format: functional, cell-based; settings: Homo sapiens
Method in brief: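 Jurkat T-cell luciferase reporter lines, stably transfected with either an NF-kB site (MHC promoter) fused to a minimal SV-40 promoter, or an AP-1 site (collagenase promoter). Cells at 1×10⁶/mL in medium with 10% serum-plus were plated 18 h ahead. Compound in 0.2% DMSO/H₂O was added for 0.5 h at 37 °C, then PMA plus PHA (1 ug/mL) for 5 h. Lysate luminescence was read; IC50 is 50% of control luciferase.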

Caco-2 = assay: Caco-2 permeability coefficient value was determined

IC50 [1]	Compound	Pc (Caco-2)
20 nM	CC1=CC(=O)N(Nc2nc(-c3cccs3)nc3ccc(Cl)cc23)C1=O	–
9000 nM	CC1=CC(=O)N(Nc2nc(C(F)(F)F)nc3ccc(S(C)(=O)=O)cc23)C1=O	–
3 nM	COc1ccc2nc(-c3cccs3)nc(NN3C(=O)C=C(C)C3=O)c2c1	1.62e-06 cm/s
10 nM	COc1cccc2nc(C(F)(F)F)nc(NN3C(=O)C=C(C)C3=O)c12	1.49e-06 cm/s
100 nM	CC1=CC(=O)N(Nc2nc(C(F)(F)F)nc3ccccc23)C1=O	–
60 nM	CC1=CC(=O)N(Nc2nc(-c3cccs3)nc3ccccc23)C1=O	–
100 nM	CC1=CC(=O)N(Nc2nc(C(F)(F)F)nc3ccc(O)cc23)C1=O	–
20 nM	CC1=CC(=O)N(Nc2nc(C(F)(F)F)nc3cc(N(C)C)ccc23)C1=O	1.68e-06 cm/s
80 nM	CSc1ccc2nc(C(F)(F)F)nc(NN3C(=O)C=C(C)C3=O)c2c1	–
200 nM	CC1=CC(=O)N(Nc2nc(C(F)(F)F)nc3cc(N4CCCCC4)ccc23)C1=O	–
1000 nM	CC1=CC(=O)N(Nc2nc(C(F)(F)F)nc3ccc([S+](C)[O-])cc23)C1=O (stereo not drawn)	–
400 nM	CC1=CC(=O)N(Nc2nc(C(F)(F)F)nc3cccc(C)c23)C1=O	–
30 nM	COc1ccc2nc(C(F)(F)F)nc(NN3C(=O)C=C(C)C3=O)c2c1	–

The next lines start with the compound.

Compound	IC50 [1]	Pc (Caco-2)
CC1=CC(=O)N(Nc2nc(-c3cccs3)nc3cc(N4CCOCC4)ccc23)C1=O	200 nM	–
COc1cc2nc(-c3cccs3)nc(NN3C(=O)C=C(C)C3=O)c2cc1OC	50 nM	–
COc1cccc2c(NN3C(=O)C=C(C)C3=O)nc(-c3cccs3)nc12	50 nM	–
CC1=CC(=O)N(Nc2nc(-c3cccs3)nc3cccc(C)c23)C1=O	20 nM	–
CC1=CC(=O)N(Nc2nc(-c3ccccc3)nc3ccccc23)C1=O	100 nM	–
CC1=CC(=O)N(Nc2nc(-c3cccs3)nc3cc(N(C)C)ccc23)C1=O	40 nM	1.41e-06 cm/s
COc1ccc2c(NN3C(=O)C=C(C)C3=O)nc(-c3cccs3)nc2c1	20 nM	–
COc1cc2c(NN3C(=O)C=C(C)C3=O)nc(-c3cccs3)nc2c(OC)c1OC	40 nM	–
COc1cccc2nc(-c3cccs3)nc(NN3C(=O)C=C(C)C3=O)c12 [AS-602868]	8 nM	1.41e-05 cm/s
CC1=CC(=O)N(Nc2nc(-c3cccs3)nc3cccc(F)c23)C1=O	50 nM	–
